ChEMBL document CHEMBL1142313, “Parallel synthesis of a series of potentially brain penetrant aminoalkyl benzoimidazoles” (Bioorg Med Chem, 2008)
Calls of active or inactive are those of the source. No cut-off for these calls is given here.

What was measured:
Assay type in all cases: functional, cell-based
[1] = target: Neuronal acetylcholine receptor subunit alpha-7 (Rattus norvegicus, UniProt Q05941); assay: Agonist activity at rat alpha-7 nAChR expressed in GH4C1-F7 cells assessed as effect on calcium influx by FLIPR
[2] = target: Neuronal acetylcholine receptor subunit alpha-7 (Rattus norvegicus) (UniProt Q05941); assay: Reversal of agonist activity at rat alpha-7 nAChR expressed in GH4C1-F7 cells assessed as effect on calcium influx at 10 uM in presence of methyllycaconitine by FLIPR
Outline: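 GH4C1-F7 rat alpha7-nAChR cells loaded with Fluo-4/probenecid at 37 °C for 30 min, then washed in HBSS-20 mM Hepes with 2.5 mM probenecid, with or without MLA 1 µM. Compound added and Ca2+ fluorescence read by FLIPR, every second for 1 min then every 30 s for 10 min. Peak height taken as max-min. A signal lost in the presence of MLA marks alpha7 selectivity.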

[3] = target: Neuronal acetylcholine receptor subunit alpha-7 (Rattus norvegicus) (UniProt Q05941); assay: Agonist activity at rat alpha-7 nAChR expressed in GH4C1-F7 cells assessed as effect on calcium influx at 5 uM by FLIPR relative to nicotine
Outline: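 GH4C1-F7 cells stably expressing rat alpha7 nAChR were seeded at 100,000/well on poly-D-lysine plates and loaded with Fluo-4 (with pluronic acid and probenecid) for 30 min at 37 °C.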

Sequence of Neuronal acetylcholine receptor subunit alpha-7 (Q05941 whole entry): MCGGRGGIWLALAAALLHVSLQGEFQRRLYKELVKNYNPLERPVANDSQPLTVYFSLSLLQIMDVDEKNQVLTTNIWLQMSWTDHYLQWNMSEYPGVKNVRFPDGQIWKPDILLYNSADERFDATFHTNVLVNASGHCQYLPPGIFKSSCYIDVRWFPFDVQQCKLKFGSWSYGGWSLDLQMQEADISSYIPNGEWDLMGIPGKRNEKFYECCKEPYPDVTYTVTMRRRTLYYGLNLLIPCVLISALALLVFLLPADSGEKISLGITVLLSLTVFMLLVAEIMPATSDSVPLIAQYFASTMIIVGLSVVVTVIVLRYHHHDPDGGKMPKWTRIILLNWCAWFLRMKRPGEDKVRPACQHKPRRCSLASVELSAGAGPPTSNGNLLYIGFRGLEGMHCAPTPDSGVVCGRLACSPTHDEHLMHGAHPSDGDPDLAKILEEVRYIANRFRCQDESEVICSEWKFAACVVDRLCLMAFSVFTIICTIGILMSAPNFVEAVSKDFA
Sequence of Neuronal acetylcholine receptor subunit alpha-7 (Rattus norvegicus) (Q05941 whole entry): as above

| SMILES | EC50 [1] [nM] | Activity [2] | Activity [3] [%] |
| --- | --- | --- | --- |
| O=C(Nc1ccccc1F)OC1CN2CCC1CC2 (stereo unspecified) | 600 | – | – |
| CN(C)CCCn1c(Cc2ccc(Br)cc2)nc2ccccc21 | 2600 | Active | > 20 |
| Cc1ccc2nc(Cc3ccc(Br)cc3)n(CCCN(C)C)c2c1 | 1700 | Active | > 20 |
| CN1[C@@H]2CC[C@H]1C[C@H](NC(=O)Nc1ccc(Br)cc1)C2 | 200 | – | – |
| CN(C)CCCn1c(COc2ccccc2)nc2ccccc21 | 2600 | Active | > 20 |
| CN1CCCC1CCn1c(Cc2ccc(Br)cc2)nc2ccccc21 (stereo unspecified) | 2700 | Active | > 20 |
| CN1CCN(CCCn2c(COc3cccc(Cl)c3)nc3ccccc32)CC1 | 10000 | – | > 20 |
